Measurements as given in ChEMBL document CHEMBL3612066, “Design, Synthesis, and Biological Evaluation of Pyrazolo[1,5-a]pyridine-3-carboxamides as Novel Antitubercular Agents” (ACS Med Chem Lett, 2015).
In brackets after ≈: the same amount, converted by molar mass.

How the values were obtained:
[1] = tested on: Mycobacterium tuberculosis; test: Antitubercular activity against Mycobacterium tuberculosis H37Ra after 7 days by microplate alamar blue assay; type: functional; details: 168 h
Vero = test: Cytotoxicity against African green monkey Vero cells after 72 hrs by CCK8 assay; type: cell-based; details: Chlorocebus sabaeus
Procedure, shortened: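 VERO African green monkey kidney cells; growth inhibition read by CCK-8 assay and reported as IC50. Values are means of two or more independent experiments, with variation <20%.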

[2] = tested on: Mycobacterium tuberculosis; test: Antitubercular activity against Mycobacterium tuberculosis H37Rv after 7 days by microplate alamar blue assay; type: functional; details: 168 h
Procedure, shortened: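 MIC against Mtb H37Rv by microplate alamar blue assay (MABA); MIC values interpolated by curve fitting.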

[3] = tested on: Mycobacterium tuberculosis; test: Antitubercular activity against fluorescent reporter strain of Mycobacterium tuberculosis H37Rv after 5 days by fluorescence assay; type: functional, organism-based; details: 120 h
Procedure, shortened: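 A fluorescent reporter strain of Mtb H37Rv was grown in liquid medium under aerobic conditions, and growth was read by fluorescence. MIC, IC50 and IC90 were determined.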

Mus musculus = test: Toxicity in autoluminescent Mycobacterium tuberculosis H37Ra infected noninvasive BALB/c mouse assessed as mortality at 4 to 100 mg/kg, po qd for 6 days; type: organism-based; details: in vivo, 144 h
Procedure, shortened: (§1)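 Mice were infected intravenously with log-phase, marker-free autoluminescent Mtb H37Ra at 2 × 10^6 CFU per mouse. They were then dosed by oral gavage once daily for 6 consecutive days at 4, 20 or 100 mg/kg/day, with CMC-Na as vehicle. Bioluminescence (RLU) was read in the same live, anesthetized mice every other day and expressed as the RLUdayn/RLUday0 ratio. Mortality was monitored during treatment.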

[4] = tested on: Mycobacterium tuberculosis; test: Antitubercular activity against autoluminescent Mycobacterium tuberculosis H37Ra infected in po dosed noninvasive BALB/c mouse assessed as bioluminescence intensity by measuring relative light unit administered qd for 6 days; type: functional, organism-based; procedure, shortened: as §1
[5] = tested on: Mycobacterium tuberculosis; test: Antitubercular activity against autoluminescent Mycobacterium tuberculosis H37Ra infected in noninvasive BALB/c mouse assessed as bactericidal activity by measuring reduction in relative light unit at 100 mg/kg, po qd for 6 days relative to control; type: functional; procedure, shortened: as §1
[6] = tested on: Mycobacterium tuberculosis; test: Antitubercular activity against autoluminescent Mycobacterium tuberculosis H37Ra infected in noninvasive BALB/c mouse assessed as bactericidal activity by measuring reduction in relative light unit at 100 mg/kg, po qd for 2 days relative to control; type: functional; procedure, shortened: as §1
[7] = tested on: Mycobacterium tuberculosis; test: Antitubercular activity against autoluminescent Mycobacterium tuberculosis H37Ra infected in noninvasive BALB/c mouse assessed as bioluminescence intensity by measuring relative light unit at 4 mg/kg, po qd for 6 days; type: functional; procedure, shortened: as §1
[8] = tested on: Mycobacterium tuberculosis; test: Antitubercular activity against autoluminescent Mycobacterium tuberculosis H37Ra infected in noninvasive BALB/c mouse assessed as bioluminescence intensity by measuring relative light unit at 20 mg/kg, po qd for 6 days; type: functional; procedure, shortened: as §1
[9] = tested on: Mycobacterium tuberculosis; test: Antitubercular activity against autoluminescent Mycobacterium tuberculosis H37Ra infected in noninvasive BALB/c mouse assessed as bioluminescence intensity by measuring relative light unit at 100 mg/kg, po qd for 6 days; type: functional; procedure, shortened: as §1
[10] = tested on: Mycobacterium tuberculosis; test: Antitubercular activity against autoluminescent Mycobacterium tuberculosis H37Ra infected in noninvasive BALB/c mouse assessed as bactericidal activity by measuring reduction in relative light unit at 100 mg/kg, po qd for 4 days relative to control; type: functional

| SMILES | MIC [1] [µM] | IC50 (Vero) [nM] | MIC [2] [µM] | other results |
| --- | --- | --- | --- | --- |
| O=C(NCc1ccc(N2CCC(c3ccc(OC(F)(F)F)cc3)CC2)cc1)c1c(C2CC2)nn2ccc(Cl)cc12 | 0.176 (≈ 0.1 µg/mL) | > 100000 | 0.0176 (≈ 0.01 µg/mL) | – |
| Cc1nn2ccc(C(C)C)cc2c1C(=O)NCc1ccc(N2CCC(c3ccc(OC(F)(F)F)cc3)CC2)cc1 | 1.82 (≈ 1 µg/mL) | – | 0.0472 (≈ 0.026 µg/mL) | – |
| O=C(NCc1ccc(N2CCC(c3ccc(OC(F)(F)F)cc3)CC2)cc1)c1cnn2ccc(Cl)cc12 | 18.9 (≈ 10 µg/mL) | – | 0.359 (≈ 0.19 µg/mL) | – |
| Cc1ccn2nc(C)c(C(=O)NCc3ccc(N4CCC(C(F)(F)F)CC4)cc3)c2c1 | 0.0023 (≈ 0.00099 µg/mL) | > 100000 | 0.0139 (≈ 0.00598 µg/mL) | – |
| NNC(=O)c1ccncc1 [ISONIAZID] | 0.729 (≈ 0.1 µg/mL) | – | 2.99 (≈ 0.41 µg/mL) | – |
| Cc1ccn2nc(C)c(C(=O)NCc3ccc(-c4ccc(OC(F)(F)F)cc4)cc3)c2c1 | 0.0068 (≈ 0.00299 µg/mL) | 50700 | 0.0137 (≈ 0.00602 µg/mL) | – |
| Cc1ccn2nc(C)c(C(=O)NCc3ccc(N4CCN(c5ccc(F)cc5)CC4)cc3)c2c1 | 0.0066 (≈ 0.00302 µg/mL) | > 100000 | 0.0131 (≈ 0.00599 µg/mL) | IC50 [3]: 2.5 nM; IC90 [3]: 6.5 nM; MIC [3]: 0.0063 µM (≈ 0.00288 µg/mL) |
| Cc1nn2ccc(C(F)(F)F)cc2c1C(=O)NCc1ccc(N2CCC(c3ccc(OC(F)(F)F)cc3)CC2)cc1 | 1.73 (≈ 1 µg/mL) | > 100000 | 0.052 (≈ 0.03 µg/mL) | – |
| CCc1ccn2nc(C)c(C(=O)NCc3ccc(N4CCC(c5ccc(OC(F)(F)F)cc5)CC4)cc3)c2c1 | 0.0186 (≈ 0.00998 µg/mL) | > 100000 | 0.0112 (≈ 0.00601 µg/mL) | – |
| O=C(NCc1ccc(N2CCC(c3ccc(OC(F)(F)F)cc3)CC2)cc1)c1c(-c2ccccc2)nn2ccc(Cl)cc12 | > 16.5 | – | 1.55 (≈ 0.936 µg/mL) | – |
| Cc1nn2c(C)cccc2c1C(=O)NCc1ccc(N2CCC(c3ccc(OC(F)(F)F)cc3)CC2)cc1 | 5.74 (≈ 3 µg/mL) | – | 0.115 (≈ 0.06 µg/mL) | – |
| Cc1ccc2c(C(=O)NCc3ccc(N4CCC(c5ccc(OC(F)(F)F)cc5)CC4)cc3)c(C)nn2c1 | 0.574 (≈ 0.3 µg/mL) | > 100000 | 0.0134 (≈ 0.007 µg/mL) | – |
| Cc1nn2cccc(C)c2c1C(=O)NCc1ccc(N2CCC(c3ccc(OC(F)(F)F)cc3)CC2)cc1 | > 19.1 | – | 1.15 (≈ 0.6 µg/mL) | – |
| Cc1nn2ccc(C(C)(C)C)cc2c1C(=O)NCc1ccc(N2CCC(c3ccc(OC(F)(F)F)cc3)CC2)cc1 | > 17.7 | – | > 1.77 | – |
| COc1ccn2nc(C)c(C(=O)NCc3ccc(N4CCC(c5ccc(OC(F)(F)F)cc5)CC4)cc3)c2c1 | 0.0056 (≈ 0.00302 µg/mL) | > 100000 | 0.0111 (≈ 0.00598 µg/mL) | Activity (Mus musculus): Non-toxic; Activity [4]: Dose-dependent effect; RLU [5]: 6.5; RLU [6]: 3.6; RLU [7]: 0.4; RLU [8]: 0.19; IC50 [3]: 2.5 nM; IC90 [3]: 5.7 nM; MIC [3]: 0.0056 µM (≈ 0.00302 µg/mL); RLU [9]: 0.15; RLU [10]: 5 |
| Cc1ccn2nc(C)c(C(=O)NCc3ccc(N4CCCCC4)cc3)c2c1 | 0.0276 (≈ 0.01 µg/mL) | > 100000 | 0.0166 (≈ 0.00602 µg/mL) | – |
| Cc1ccn2nc(C)c(C(=O)NCc3ccc(N(C)C)cc3)c2c1 | 0.31 (≈ 0.1 µg/mL) | > 100000 | 0.0868 (≈ 0.028 µg/mL) | – |
| Cc1ccn2nc(C)c(C(=O)NCc3ccc(C(F)(F)F)cc3)c2c1 | 0.288 (≈ 0.1 µg/mL) | > 100000 | 0.0691 (≈ 0.024 µg/mL) | – |
| Cc1nn2ccccc2c1C(=O)NCc1ccc(N2CCC(c3ccc(OC(F)(F)F)cc3)CC2)cc1 | 0.59 (≈ 0.3 µg/mL) | > 100000 | 0.0098 (≈ 0.00498 µg/mL) | – |
| Cc1ccn2nc(C)c(C(=O)NCc3ccc(N4CCC(c5ccc(OC(F)(F)F)cc5)CC4)cc3)c2c1 | 0.0057 (≈ 0.00298 µg/mL) | > 100000 | 0.0077 (≈ 0.00402 µg/mL) | IC50 [3]: 5.1 nM; IC90 [3]: 12 nM; MIC [3]: 0.011 µM (≈ 0.00575 µg/mL) |
| Cc1nn2ccc(Cl)cc2c1C(=O)NCc1ccc(N2CCC(c3ccc(OC(F)(F)F)cc3)CC2)cc1 | 0.0184 (≈ 0.00999 µg/mL) | > 100000 | 0.0074 (≈ 0.00402 µg/mL) | – |
| Cc1nn2ccc(-c3ccccc3)cc2c1C(=O)NCc1ccc(N2CCC(c3ccc(OC(F)(F)F)cc3)CC2)cc1 | > 17.1 | – | 0.479 (≈ 0.28 µg/mL) | – |
| CCc1nc2ccc(Cl)cn2c1C(=O)NCc1ccc(N2CCC(c3ccc(OC(F)(F)F)cc3)CC2)cc1 [TELACEBEC] | 0.0054 (≈ 0.00301 µg/mL) | > 100000 | 0.0108 (≈ 0.00602 µg/mL) | – |
| CO[C@H]1/C=C/O[C@@]2(C)Oc3c(C)c(O)c4c(O)c(c(/C=N/N5CCN(C)CC5)c(O)c4c3C2=O)NC(=O)/C(C)=C\C=C\[C@H](C)[C@H](O)[C@@H](C)[C@@H](O)[C@@H](C)[C@H](OC(C)=O)[C@@H]1C [RIFAMPIN] | 0.00364 (≈ 0.003 µg/mL) | – | 0.0364 (≈ 0.03 µg/mL) | IC50 [3]: 4.1 nM; IC90 [3]: 6.9 nM; MIC [3]: 0.0065 µM (≈ 0.00535 µg/mL) |
| CCc1nn2ccc(Cl)cc2c1C(=O)NCc1ccc(N2CCC(c3ccc(OC(F)(F)F)cc3)CC2)cc1 | 0.0538 (≈ 0.03 µg/mL) | > 100000 | 0.0108 (≈ 0.00602 µg/mL) | IC50 [3]: 31.3 nM; IC90 [3]: 150 nM; MIC [3]: 0.129 µM (≈ 0.0719 µg/mL) |
